Test [1] addresses T1, Adrenergic receptor beta (Rattus norvegicus) (UniProt P18090+P10608+P26255). Nature of the test: % specific binding blocked by the compound fraction of 2.6(x10E-6) in beta adrenergic receptor from lung membranes, after serial wash. The class given is tissue-based. The gist of the method:
(§1)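 Rat heart or lung membranes (ca. 500 or 150 μg protein) preincubated with compound 1 h at 30 °C, centrifuged, then washed five times (resuspend in buffer, 10 min at 30 °C, centrifuge). Residual specific (–)-[³H]dihydroalprenolol binding (5 nM, 20 min, 30 °C, 50 mM Tris/10 mM MgCl₂ pH 7.4; nonspecific defined with 10 μM (±)-alprenolol) compared with washed untreated membranes; percent inhibition, ≥2 experiments in triplicate.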

In test [2] the target is T1, Adrenergic receptor beta (Rattus norvegicus). Nature of the test: % specific binding blocked by the compound fraction of 2.6(x10E-6) in beta adrenergic receptor from heart membranes, after serial wash. The gist of the method:
as §1

The target is the same in test [3]. Nature of the test: % specific binding blocked by the compound fraction of 2.6 (1x10E- 5) in beta adrenergic receptor from lung membranes, after serial wash. It is filed as tissue-based. The gist of the method:
as §1

Test [4] has the same target. Nature of the test: % specific binding blocked by the compound fraction of 5.6 (1x10E- 5) in beta adrenergic receptor from lung membranes, after serial wash. The class given is tissue-based. The gist of the method: as §1
Test [5] shares this target. The test is described as follows: % specific binding blocked by the compound fraction of 5.6 (1x10E- 5) in beta adrenergic receptor from heart membranes, after serial wash. The gist of the method: as §1
Test [6] has the same target. The test is described as follows: % specific binding blocked by the compound fraction of 2.6 (1x10E- 5) in beta adrenergic receptor from heart membranes, after serial wash. A digest of the protocol: as §1
The target is the same in test [7]. Nature of the test: % specific binding blocked by the compound fraction of 5.6(x10E-6) in beta adrenergic receptor from heart membranes, after serial wash. The gist of the method:
as §1

Test [8] has the same target. The test is described as follows: % specific binding blocked by the compound fraction of 5.6(x10E-6) in beta adrenergic receptor from lung membranes, after serial wash. The class given is tissue-based. A digest of the protocol:
as §1

SMILES strings stand for the structures.

For `C=CCc1ccccc1OCC(O)CNC(C)COCC(C)OCC(C)OCC(C)NCC(O)COc1ccccc1CC=C` (configuration not stated), the results for the Binding in test [1] and in test [2] were 77% and 42.5%, respectively.

Consider `CC(N)COCC(C)OCC(C)OCC(C)N` (configuration not stated), for which the Binding in test [3], in test [4], in test [5] and in test [6] was 0% throughout.

For the compound `C=CCc1ccccc1OCC(O)CNC(C)COCC(C)OCC(C)OCC(C)N(CC(O)COc1ccccc1CC=C)CC(O)COc1ccccc1CC=C` (configuration not stated), the Binding in test [1] came out at 68%; in test [2] it was 26%.

Take `C=CCc1ccccc1OCC(O)CNC(C)COC(C)COC(C)COCC(C)N` (configuration not stated): the Binding in test [1] worked out at 14%; in test [7], 0%; in test [8], 0%; in test [2], 3.8%.

Source of the values: ChEMBL document CHEMBL1122311, “beta-Adrenergic antagonists with multiple pharmacophores: persistent blockade of receptors” (J Med Chem, 1983).
